Results reported in ChEMBL document CHEMBL4152184, “NB 06: From a simple lysosomotropic aSMase inhibitor to tools for elucidating the role of lysosomes in signaling apoptosis and LPS-induced inflammation” (Eur J Med Chem, 2018).
Calls of active or inactive are those of the source. The calls are words filed in the database; no cut-off is given here.

Tests used:
[1] = biological target: T1, Acid ceramidase (Homo sapiens) (UniProt Q13510); assay: Inhibition of exogenous C6-ceramid-stimulated acid ceramidase in human PBMC assessed as ratio of C16-ceramide/lipid phosphate level at 10 uM preincubated for 30 mins followed by C6-ceramid stimulation measured after 4 hrs by HPLC method (reference value: 2.19); type: cell-based
T1 sequence (whole entry): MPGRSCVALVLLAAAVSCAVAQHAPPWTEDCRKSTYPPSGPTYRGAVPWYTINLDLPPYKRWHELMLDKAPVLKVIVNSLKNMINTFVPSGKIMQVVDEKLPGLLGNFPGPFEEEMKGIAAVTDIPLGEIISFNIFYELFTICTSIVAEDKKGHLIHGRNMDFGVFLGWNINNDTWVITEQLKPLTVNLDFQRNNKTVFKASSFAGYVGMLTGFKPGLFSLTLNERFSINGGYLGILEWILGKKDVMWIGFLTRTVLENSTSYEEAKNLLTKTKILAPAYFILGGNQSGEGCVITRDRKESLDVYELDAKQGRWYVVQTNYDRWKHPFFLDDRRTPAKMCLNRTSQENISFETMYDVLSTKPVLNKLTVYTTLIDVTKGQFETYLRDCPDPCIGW
In short: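 Human macrophages from primary culture were preincubated 30 min with 10 µM compound. They were then stimulated 4 h with mmLDL (54 µg/mL), TNFalpha (3 ng/mL) or exogenous C6-ceramide (10 µM), or left unstimulated. Individual ceramide species (C16 and C24:1) were quantified in the cell lipid extracts.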

[2] = biological target: T1, Acid ceramidase (Homo sapiens); assay: Inhibition of C2-dihydroceramide-stimulated acid ceramidase in human PBMC assessed as reduction in C16-ceramide level at 10 uM preincubated for 30 mins followed by C2-dihydroceramide stimulation measured after 4 hrs by HPLC method; type: cell-based
MONO-MAC-6 [3] = assay: Upregulation of FCGR2B mRNA expression level in LPS-stimulated human MONO-MAC-6 cells preincubated for 30 mins followed by LPS stimulation measured after 4 hrs by qRT-PCR analysis relative to control; type: functional
MONO-MAC-6 [4] = assay: Upregulation of CCL4 mRNA expression level in LPS-stimulated human MONO-MAC-6 cells at 5 uM preincubated for 30 mins followed by LPS stimulation measured after 6 hrs by oligonucleotide array hybridization assay (reference value: 6.37); type: functional
MONO-MAC-6 [5] = assay: Downregulation of CCL4 mRNA expression level in human MONO-MAC-6 cells at 5 uM incubated for 30 mins measured after 6 hrs by oligonucleotide array hybridization assay relative to control; type: functional
In short: (§1)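 Total RNA was isolated, transcribed and labeled with DY-647 dye, then co-hybridized with DY-548-labeled cDNA from untreated cells on an inflammation oligonucleotide chip (780 gene probes). Differential expression >1.5 was taken as significant.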

MONO-MAC-6 [6] = assay: Downregulation of CCL20 mRNA expression level in human MONO-MAC-6 cells at 5 uM incubated for 30 mins measured after 4 hrs by oligonucleotide array hybridization assay relative to control; type: functional; in short: as §1
MONO-MAC-6 [7] = assay: Downregulation of PTX3 mRNA expression level in human MONO-MAC-6 cells at 5 uM incubated for 30 mins measured after 2 hrs by oligonucleotide array hybridization assay relative to control; type: functional; in short: as §1
MONO-MAC-6 [8] = assay: Downregulation of PTX3 mRNA expression level in human MONO-MAC-6 cells at 5 uM incubated for 30 mins measured after 4 hrs by oligonucleotide array hybridization assay relative to control; type: functional; in short: as §1
MONO-MAC-6 [9] = assay: Downregulation of PTX3 mRNA expression level in human MONO-MAC-6 cells at 5 uM incubated for 30 mins measured after 6 hrs by oligonucleotide array hybridization assay relative to control; type: functional; in short: as §1
MONO-MAC-6 [10] = assay: Upregulation of CXCL10 mRNA expression level in LPS-stimulated human MONO-MAC-6 cells at 5 uM preincubated for 30 mins followed by LPS stimulation measured after 2 hrs by oligonucleotide array hybridization assay (reference value: 1.73); type: functional
MONO-MAC-6 [11] = assay: Upregulation of CXCL10 mRNA expression level in human MONO-MAC-6 cells at 5 uM incubated for 30 mins measured after 2 hrs by oligonucleotide array hybridization assay relative to control; type: functional
MONO-MAC-6 [12] = assay: Downregulation of CXCL2 mRNA expression level in human MONO-MAC-6 cells at 5 uM incubated for 30 mins measured after 1 hr by oligonucleotide array hybridization assay relative to control; type: functional; in short: as §1
MONO-MAC-6 [13] = assay: Downregulation of CXCL2 mRNA expression level in human MONO-MAC-6 cells at 5 uM incubated for 30 mins measured after 4 hrs by oligonucleotide array hybridization assay relative to control; type: functional; in short: as §1
MONO-MAC-6 [14] = assay: Upregulation of PTGS2 mRNA expression level in LPS-stimulated human MONO-MAC-6 cells at 5 uM preincubated for 30 mins followed by LPS stimulation measured after 1 hr by oligonucleotide array hybridization assay (reference value: 1.01); type: functional
MONO-MAC-6 [15] = assay: Upregulation of ICAM1 mRNA expression level in LPS-stimulated human MONO-MAC-6 cells at 5 uM preincubated for 30 mins followed by LPS stimulation measured after 4 hrs by oligonucleotide array hybridization assay (reference value: 2.88); type: functional
MONO-MAC-6 [16] = assay: Downregulation of ICAM1 mRNA expression level in human MONO-MAC-6 cells at 5 uM incubated for 30 mins measured after 4 hrs by oligonucleotide array hybridization assay relative to control; type: functional; in short: as §1
MONO-MAC-6 [17] = assay: Downregulation of CXCL2 mRNA expression level in human MONO-MAC-6 cells at 5 uM incubated for 30 mins measured after 1 hr by qRT-PCR method relative to control; type: functional
MONO-MAC-6 [18] = assay: Downregulation of CXCL2 mRNA expression level in human MONO-MAC-6 cells at 5 uM incubated for 30 mins measured after 2 hrs by qRT-PCR method relative to control; type: functional
MONO-MAC-6 [19] = assay: Downregulation of CXCL2 mRNA expression level in human MONO-MAC-6 cells at 5 uM incubated for 30 mins measured after 4 hrs by qRT-PCR method relative to control; type: functional
MONO-MAC-6 [20] = assay: Downregulation of IL-6 mRNA expression level in LPS-stimulated human MONO-MAC-6 cells at 5 uM preincubated for 30 mins followed by LPS stimulation measured after 1 hr by qRT-PCR method (reference value: 1); type: functional
MONO-MAC-6 [21] = assay: Downregulation of IL-6 mRNA expression level in human MONO-MAC-6 cells at 5 uM incubated for 30 mins measured after 1 hr by qRT-PCR method relative to control; type: functional
MONO-MAC-6 [22] = assay: Upregulation of IL-6 mRNA expression level in LPS-stimulated human MONO-MAC-6 cells at 5 uM preincubated for 30 mins followed by LPS stimulation measured after 2 hrs by qRT-PCR method (reference value: […]); type: functional
MONO-MAC-6 [23] = assay: Downregulation of IL-6 mRNA expression level in human MONO-MAC-6 cells at 5 uM incubated for 30 mins measured after 4 hrs by qRT-PCR method relative to control; type: functional
MONO-MAC-6 [24] = assay: Upregulation of TNFalpha mRNA expression level in LPS-stimulated human MONO-MAC-6 cells at 5 uM preincubated for 30 mins followed by LPS stimulation measured after 1 hr by qRT-PCR method (reference value: 1.08); type: functional
MONO-MAC-6 [25] = assay: Upregulation of TNFalpha mRNA expression level in LPS-stimulated human MONO-MAC-6 cells at 5 uM preincubated for 30 mins followed by LPS stimulation measured after 2 hrs by qRT-PCR method (reference value: 3.10); type: functional

COc1ccc(CCN(C)CCCn2c3ccccc3c3ccccc32)cc1
Ratio [1]: 0.47
inhibition [2]: inactive
fold change (FC) (MONO-MAC-6 [3]): 2.93
fold change (FC) (MONO-MAC-6 [4]): 1.16
fold change (FC) (MONO-MAC-6 [5]): 7.41
fold change (FC) (MONO-MAC-6 [6]): 1.4
fold change (FC) (MONO-MAC-6 [7]): 1.61
fold change (FC) (MONO-MAC-6 [8]): 1.93
fold change (FC) (MONO-MAC-6 [9]): 3.91
fold change (FC) (MONO-MAC-6 [10]): 1.63
fold change (FC) (MONO-MAC-6 [11]): 1
fold change (FC) (MONO-MAC-6 [12]): 1.12
fold change (FC) (MONO-MAC-6 [13]): 2.28
fold change (FC) (MONO-MAC-6 [14]): 1.1
fold change (FC) (MONO-MAC-6 [15]): 1.31
fold change (FC) (MONO-MAC-6 [16]): 1.57
fold change (FC) (MONO-MAC-6 [17]): 1.01
fold change (FC) (MONO-MAC-6 [18]): 1.27
fold change (FC) (MONO-MAC-6 [19]): 1.845
fold change (FC) (MONO-MAC-6 [20]): 1.17
fold change (FC) (MONO-MAC-6 [21]): 1.04
fold change (FC) (MONO-MAC-6 [22]): 6.12
fold change (FC) (MONO-MAC-6 [23]): 2.25
fold change (FC) (MONO-MAC-6 [24]): 1.23
fold change (FC) (MONO-MAC-6 [25]): 1.34
